Test results published in ChEMBL document CHEMBL1123837, “1-Amino-substituted 4-methyl-5H-pyrido[3',4':4,5]pyrrolo[3,2-c]pyridines: a new class of antineoplastic agents” (J Med Chem, 1987).
The source made the active and inactive calls. The rule behind the calls is not given here.

Experiments:
[1] = test system: Calf thymus DNA; test: Binding affinity for DNA by ethidium bromide displacement assay; assay type: nucleic-acid assay; conditions: Bos taurus
Procedure, shortened: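 Competitive ethidium bromide displacement with calf thymus DNA at 10 µg/mL in 20 mM Na phosphate buffer, 0.1 M NaCl, 1 mM EDTA, pH 7.4. The apparent DNA affinity constant is given in 10^6 M^-1 ± standard deviation, from 6 values across two independent experiments.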

[2] = test system: L1210; test: In vitro cytotoxicity against L1210 cells was determined after 48 hours of incubation; assay type: functional, Mus musculus; conditions: Mus musculus, L1210, 48 h; read-out: ID50 (the source's name)
Procedure, shortened: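 Exponentially growing L1210 cells were cultured in RPMI 1640 with 2 mM glutamine, penicillin/streptomycin and 10% fetal calf serum, under 5% CO2 at 37 °C. Drugs dissolved in distilled water were added to cells at 0.8 × 10^5 cells/mL for 48 h, then cells were counted. ID50 was estimated by regression of dose-response data, as the mean of two values from two independent experiments.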

[3] = test system: Mus musculus; test: In vivo antitumor activity was determined against P388 leukemia cells expressed as treated/control at the dosae of (2.5-40)mg/kg; IA = Inactive; assay type: functional, organism-based
Procedure, shortened: (§1)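 Following NCI protocols, 10^6 viable P388 leukemia cells were inoculated ip on day 0 into male or female CDF1 hybrid mice, 10 per test group. Compounds in distilled water were given ip (0.1 mL/10 g body weight) at various doses on days 1–5. T/C = median survival day of treated / median survival day of negative controls × 100.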

[4] = test system: Mus musculus; test: In vivo antitumor activity was determined against P388 leukemia cells expressed as treated/control at the dose of (2.5-20)mg/kg(nontoxic at highest dose tested.); IA = Inactive; assay type: functional, organism-based; procedure, shortened: as §1
[5] = test system: Mus musculus; test: In vivo antitumor activity was determined against P388 leukemia cells expressed as treated/control at yhe dose of 2.5-40 mg/kg; IA = Inactive; assay type: functional, organism-based; procedure, shortened: as §1
[6] = test system: Mus musculus; test: In vivo antitumor activity was determined against P388 leukemia cells expressed as treated/control at the dose of (1.25-80)mg/kg; IA = Inactive; assay type: functional, organism-based; procedure, shortened: as §1
[7] = test system: Mus musculus; test: In vivo antitumor activity was determined against P388 leukemia cells expressed as treated/control at the dose of (5-50)mg/kg; IA = Inactive; assay type: functional, organism-based; procedure, shortened: as §1

SMILES | K aff [1] | IC50 [2] | T/C [3] | T/C [4] | T/C [5] | T/C [6] | T/C [7]
CCN(CC)CCCNc1ncc(C)c2c1c1cnccc1n2Cc1ccccc1 | 2000 M⁻¹ | 6.4 µM | inactive | – | – | – | –
CCCN(CCC)CCCNc1ncc(C)c2c1c1cnccc1n2C | 16000 M⁻¹ | 8.6 µM | – | inactive | – | – | –
Cc1cnc(NCCCN2CCCCC2)c2c3cnccc3n(C)c12 | 0.06 | 3.6 µM | – | – | inactive | – | –
Cc1c[nH]c(NCCCN2CCN(C)CC2)c2c3cnccc3nc1-2 | 27000 M⁻¹ | 59 µM | – | – | – | inactive | –
CCN(CC)CCCNc1nccc2c1c1cnccc1n2C | 17000 M⁻¹ | 1.6 µM | – | – | – | – | inactive
